Test results: PMC3245783 (Nature neuroscience, 2011)

What was measured:
[1] = system: formalin-induced nocifensive behavior; experiment: Formalin-induced pain behavior in mice; assay type: in vivo, mouse; conditions: formalin test, antagonist 1 mg-kg^-1, i.p.
Outline: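 Mice get intraplantar 5% formalin (20 μL). Nocifensive behaviour is scored in phase I (0–5 min) and phase II (5–45 min). Test compound is given i.p. at 0.01–1 mg-kg−1. In the antagonism arm, CB1, CB2 and TRPV-1 antagonists are each given at 1 mg-kg−1 i.p. Six mice per group; mean±SEM; two-way ANOVA with Bonferroni versus vehicle-injected controls.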

[2] = target: T1, FLAT-expressing Hek293 cells (Rattus norvegicus, UniProt P97612, DEL9-76); experiment: [3H]-anandamide accumulation in FLAT-expressing Hek293 cells; assay type: cell-based
T1 sequence (P97612 with tags, fused parts or gaps DEL9-76): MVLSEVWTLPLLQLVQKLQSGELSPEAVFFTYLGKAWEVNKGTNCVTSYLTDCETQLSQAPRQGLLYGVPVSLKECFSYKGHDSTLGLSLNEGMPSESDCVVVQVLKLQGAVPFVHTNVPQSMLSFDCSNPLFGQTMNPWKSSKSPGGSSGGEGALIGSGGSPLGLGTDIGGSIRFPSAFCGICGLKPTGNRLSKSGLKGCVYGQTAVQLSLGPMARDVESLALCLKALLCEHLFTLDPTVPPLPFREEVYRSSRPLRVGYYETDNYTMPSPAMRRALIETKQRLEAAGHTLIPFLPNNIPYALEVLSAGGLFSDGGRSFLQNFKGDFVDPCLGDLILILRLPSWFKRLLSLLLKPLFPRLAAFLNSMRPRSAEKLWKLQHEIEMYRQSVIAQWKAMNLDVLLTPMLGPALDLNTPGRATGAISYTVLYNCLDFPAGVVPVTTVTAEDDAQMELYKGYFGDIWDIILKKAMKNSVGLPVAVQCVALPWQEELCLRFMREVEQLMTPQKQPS

## Cc1c(C(=O)NN2CCCCC2)nn(-c2ccc(Cl)cc2Cl)c1-c1ccc(I)cc1 [AM251]
[1]
  effect of antagonist on antinociceptive actions of systemic ARN272: suppressed

## CCCCCC=CCC=CCC=CCC=CCCCC(=O)Nc1ccc(O)cc1 [AM404, N-(4-hydroxyphenyl)-eicosa-5,8,11,14-tetraenamide]
[2]
  IC50: 4 µM

## COc1ccc(C(=O)c2c(C)n(CCN3CCOCC3)c3cc(I)ccc23)cc1 [AM630]
[1]
  effect of antagonist on antinociceptive actions of systemic ARN272: ineffective

## CC(C)(C)c1ccc(/C=C/C(=O)Nc2ccc3c(c2)OCCO3)cc1 [AMG9810]
[1]
  effect of antagonist on antinociceptive actions of systemic ARN272: ineffective

## CCCCCCCC/C=C\CCCCCCCC(=O)N[C@H](CO)Cc1ccc(O)cc1 [OMDM-1]
[2]; FLAT-expressing Hek293 cells
  effect on [3H]-anandamide accumulation: prevented

## CCCCC/C=C\C/C=C\C/C=C\C/C=C\CCCC(=O)NCc1ccoc1 [UCM707]
[2]; FLAT-expressing Hek293 cells
  effect on [3H]-anandamide accumulation: prevented

## CCCCC/C=C\C/C=C\C/C=C\C/C=C\CCCC(=O)Nc1ccc(O)cc1C [VDM11]
[2]; FLAT-expressing Hek293 cells
  effect on [3H]-anandamide accumulation: prevented

## CCCCC/C=C\C/C=C\C/C=C\C/C=C\CCCC(=O)NCCO [anandamide, N-arachidonoylethanolamine]
[2]; non-radioactive anandamide 100 μM
  effect on [3H]-anandamide accumulation: prevented
